ChEMBL document CHEMBL1127627, “Synthesis and antitumor activity of a new class of pyrazolo[4,3-e]pyrrolo[1,2-a][1,4]diazepinone analogues of pyrrolo[1,4][2,1-c]benzodiazepines” (J Med Chem, 1994)
“And” between values parts separate entries of the source, which are not always exact repeats. Equal entries are not always repeated.

Assays:
L1210 [1] = test: Tested in vitro for inhibition after 48 hr exposure against murine leukemia cell line L1210; assay type: functional, cell-based; details: Mus musculus, L1210, 48 h
Procedure, shortened: (§1)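 L1210 murine leukemia cells and their melphalan-resistant L1210/L-PAM subline were used in growth-inhibition studies. IC50 is the concentration inhibiting growth by 50% after 48 h exposure, given as the mean of repeated experiments ± standard deviation.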

LoVo [2] = test: Tested in vitro for inhibition after 144 hr against human colon carcinoma LoVo/DX cell line resistant to Doxorubicin (DX); assay type: functional, cell-based
Procedure, shortened: (§2)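 LoVo human colon carcinoma cells and their doxorubicin-resistant LoVo/DX subline were used in growth-inhibition studies. IC50 is the concentration inhibiting growth by 50% after 144 h exposure to compound, reported as the mean of repeated experiments ± standard deviation.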

L1210 [3] = test: Tested in vitro for inhibition after 48 hr exposure against murine leukemia cell line L1210/L-PAM resistant to melphalan (L-PAM); assay type: functional, cell-based; details: Mus musculus, L1210, 48 h; procedure, shortened: as §1
LoVo [4] = test: Tested in vitro for inhibition after 144 hr exposure against human colon carcinoma LoVo cell line; assay type: functional, cell-based; procedure, shortened: as §2
[5] = Resistance index as the ratio of IC50 against L1210/L-PAM to that of L1210 cell lines; assay type: functional
[6] = Resistance index as the ratio of IC50 against LoVo/Dx to that of LoVo; assay type: functional
Procedure, shortened: (§3)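 Resistance index taken as IC50 in doxorubicin-resistant LoVo/DX human colon carcinoma cells over IC50 in parental LoVo cells. Each IC50 is the concentration giving 50% growth inhibition after 144 h exposure.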

L1210 [7] = test: Tested in vitro for inhibition after 48 hr exposure against murine leukemia cell line L1210 by experiment 1; assay type: functional, cell-based; details: Mus musculus, L1210, 48 h; procedure, shortened: as §1
L1210 [8] = test: Tested in vitro for inhibition after 48 hr exposure against murine leukemia cell line L1210 by experiment 2; assay type: functional, cell-based; details: Mus musculus, L1210, 48 h; procedure, shortened: as §1
L1210 [9] = test: Tested in vitro for inhibition after 48 hr exposure against murine leukemia cell line L1210/L-PAM resistant to melphalan (L-PAM) by experiment 1; assay type: functional, cell-based; details: Mus musculus, L1210, 48 h; procedure, shortened: as §1
L1210 [10] = test: Tested in vitro for inhibition after 48 hr exposure against murine leukemia cell line L1210/L-PAM resistant to melphalan (L-PAM) by experiment 2; assay type: functional, cell-based; details: Mus musculus, L1210, 48 h; procedure, shortened: as §1
[11] = Resistance index as the ratio of IC50 against L1210/L-PAM to that of L1210 cell lines in experiment 2.; assay type: functional
Procedure, shortened: (§4)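 Resistance index computed as IC50 in melphalan-resistant L1210/L-PAM murine leukemia cells divided by IC50 in parental L1210 cells. Each IC50 is the concentration inhibiting growth by 50% after 48 h exposure, from growth-inhibition studies.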

[12] = Resistance index as the ratio of IC50 against LoVo/Dx to that of LoVo in experiment 1; assay type: functional; procedure, shortened: as §3
L1210 [13] = test: tested in vitro for inhibition after 48 hr exposure against murine leukemia cell line L1210/L-PAM resistant to melphalan (L-PAM by experiment 1.; assay type: functional, cell-based; details: Mus musculus, L1210, 48 h; procedure, shortened: as §1
L1210 [14] = test: tested in vitro for inhibition after 48 hr exposure against murine leukemia cell line L1210/L-PAM resistant to melphalan (L-PAM by experiment 2.; assay type: functional, cell-based; details: Mus musculus, L1210, 48 h; procedure, shortened: as §1
[15] = Resistance index as the ratio of IC50 against L1210/L-PAM to that of L1210 cell lines.; assay type: functional; procedure, shortened: as §4
L1210 [16] = test: Tested in vitro for inhibition after 48 hr exposure against murine leukemia cell line L1210/L-PAM resistant to melphalan (L-PAM) by experiment 1.; assay type: functional, cell-based; details: Mus musculus, L1210, 48 h; procedure, shortened: as §1
[17] = Resistance index as the ratio of IC50 against LoVo/Dx to that of LoVo.; assay type: functional; procedure, shortened: as §3
L1210 [18] = test: Tested in vitro for inhibition after 48 hr exposure against murine leukemia cell line L1210/L-PAM resistant to melphalan (L-PAM) by experiment 2.; assay type: functional, cell-based; details: Mus musculus, L1210, 48 h; procedure, shortened: as §1
L1210 [19] = test: Tested in vitro for inhibition after 48 hr exposure against murine leukemia cell line L1210/L-PAM resistant to melphalan (L-PAM)by experiment 2.; assay type: functional, cell-based; details: Mus musculus, L1210, 48 h; procedure, shortened: as §1
L1210 [20] = test: Tested in vitro for inhibition after 48 hr exposure against murine leukemia cell line L1210/L-PAM resistant to melphalan (L-PAM)by experiment 1.; assay type: functional, cell-based; details: Mus musculus, L1210, 48 h; procedure, shortened: as §1

| Structure (SMILES) | IC50 (L1210 [1]) [µM] | IC50 (LoVo [2]) [µM] | IC50 (LoVo [4]) [µM] | IC50 (L1210 [7]) [µM] | IC50 (L1210 [8]) [µM] | RI [6] | further results |
| --- | --- | --- | --- | --- | --- | --- | --- |
| N[C@@H](Cc1ccc(N(CCCl)CCCl)cc1)C(=O)O | 15.3 | 4.9 | 4.09 |  |  | 1.18 | IC50 (L1210 [3]): 47 µM; RI [5]: 3.1 |
| COC(=O)c1nn(C)c2c1N=C[C@@H]1CCCN1C2=O | 27 | 60 | 54 |  |  | 1.12 |  |
| COc1cc2c(cc1O)N=C[C@@H]1CCCN1C2=O | 0.38 |  |  |  |  |  |  |
| Cc1c2c(nn1C)C(=O)N1CCC[C@H]1C=N2 | 8 | 32 | 27 |  |  | 1.2 |  |
| Cc1nn(Cc2ccccc2)c2c1N=C[C@@H]1CCCN1C2=O | 20 | 38 | 46 |  |  | 0.8 |  |
| Cc1c2c(nn1Cc1ccccc1)C(=O)N1CCC[C@H]1C=N2 | 3 | 25 | 54 |  |  | 0.5 |  |
| CCn1nc2c(c1C)N=C[C@@H]1CCCN1C2=O |  | 6 | 15 | 7 | 6 |  | IC50 (L1210 [9]): 6 µM; IC50 (L1210 [10]): 13 µM; RI [11]: 0.9 and 2; RI [12]: 0.4 |
| COC(=O)c1c2c(nn1C)C(=O)N1CCC[C@H]1C=N2 |  | > 162 | > 162 | 31 | 41 |  | IC50 (L1210 [13]): 69 µM; IC50 (L1210 [14]): 62 µM; RI [15]: 2.2 and 1.5 |
| Cc1nn(C)c2c1N=C[C@@H]1CCCN1C2=O | 22 | 39 | 42 |  |  | 0.9 |  |

More lines, main results first:

| IC50 (L1210 [1]) [µM] | IC50 (LoVo [2]) [µM] | IC50 (LoVo [4]) [µM] | IC50 (L1210 [7]) [µM] | IC50 (L1210 [8]) [µM] | Structure (SMILES) | RI [6] | further results |
| --- | --- | --- | --- | --- | --- | --- | --- |
| 12 | 8 | 30 |  |  | CC(C)c1c2c(nn1Cc1ccccc1)C(=O)N1CCC[C@H]1C=N2 | 0.2 | IC50 (L1210 [3]): 11 µM; RI [5]: 0.97 |
| 0.05 | 7.6 | 0.057 |  |  | COc1cccc2c1C(=O)c1c(O)c3c(c(O)c1C2=O)C[C@@](O)(C(=O)CO)C[C@@H]3O[C@H]1C[C@H](N)[C@H](O)[C@H](C)O1 [DOXORUBICIN] | 133 | IC50 (L1210 [3]): 0.06 µM |
| 0.012 | 0.004 | 0.009 |  |  | C/C=C1/CC2C(OC)Nc3cc(OC)c(OC)cc3C(=O)N2C1 (stereo not drawn) | 0.5 | IC50 (L1210 [3]): 0.015 µM; RI [5]: 1.4 |
|  | 11 | 37 | 0.5 | 0.8 | Cc1c2c(nn1Cc1ccc(Cl)cc1)C(=O)N1CCC[C@H]1C=N2 |  | IC50 (L1210 [16]): 0.16 µM; RI [15]: 2.8 and 3.1; RI [17]: 0.3; IC50 (L1210 [18]): 0.27 µM |
|  | 6 | 40 | 4 | 5 | Cc1ccc(Cn2nc3c(c2C)N=C[C@@H]2CCCN2C3=O)cc1C |  | IC50 (L1210 [16]): 8 µM; RI [17]: 0.2; IC50 (L1210 [18]): 4 µM |
|  | 32 | 48.4 | 19 | 11 | COc1ccc(Cn2nc3c(c2C)N=C[C@@H]2CCCN2C3=O)cc1 |  | IC50 (L1210 [19]): 6 µM; RI [17]: 0.7; IC50 (L1210 [20]): 3 µM |
|  | > 215 | > 215 | 40 | 69 | CCn1nc(C)c2c1C(=O)N1CCC[C@H]1C=N2 |  | IC50 (L1210 [16]): 101 µM; RI [15]: 2.5; IC50 (L1210 [18]): 125 µM |
